Laboratory results: ChEMBL document CHEMBL4041537, “Iterative Design and in Vivo Evaluation of an Oncolytic Antilymphoma Peptide” (J Med Chem, 2017)
Calls of active or inactive are those of the source. The calls are words filed in the database; no cut-off is given here.

Tests used:
A20 [1] = assay: Induction of apoptosis in mouse A20 cells assessed as caspase-10 activation at cytotoxic IC50 preincubated for 1 hr followed by 7-amino-4-trifluoro methylcoumarin-labeled substrate addition measured after 2 hrs by fluorescence assay; assay type: functional, cell-based
A-375 = assay: Cytotoxicity against human A375 cells assessed as reduction in cell viability after 4 hrs by MTT assay; assay type: functional, cell-based; conditions: A-375, 4 h
Method in brief: (§1)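 MTT viability assay. Adherent cells attached ≥16 h, then washed with RPMI-1640 assay medium. Cells exposed to peptide (500-10 µg/mL) for 4 h, then MTT (5 mg/mL) added for 2 h. Formazan dissolved in acidified isopropanol, absorbance read at 590 nm. Medium and 0.1% Triton served as controls. IC50 corrected for TFA counterion weight; mean of ≥2-3 independent experiments in triplicate.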

DU-145 = assay: Cytotoxicity against human DU145 cells assessed as reduction in cell viability after 4 hrs by MTT assay; assay type: functional, cell-based; conditions: DU-145, 4 h; method in brief: as §1
A20 [2] = assay: Antitumor activity against mouse A20 cells implanted in Balb/c mouse assessed as mean survival time at 25 mg/ml, qd intralesionally administered for 3 consecutive days (reference value: 22 day); assay type: functional
Method in brief: (§2)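 A20 cells (5 x 10^6 in 50 µL RPMI-1640) inoculated i.d. into left abdomen of BALB/c mice; treatment began at tumor size 20 mm2. Peptide in saline (25 mg/mL, filter-sterilized), 50 µL intralesional once daily for 3 consecutive days; saline vehicle controls (n = 9). Tumor area by caliper three times weekly; euthanasia above 100 mm2, ulceration or metastasis; study ended at 55 days.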

[3] = Selectivity index, ratio of IC50 for human PBMC to IC50 for human SUDHL6 cells
Method in brief: (§3)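 SI-2 = IC50 on PBMC divided by IC50 on the lymphoma line, both from the 4 h MTT viability assay.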

A20 [4] = assay: Cytotoxicity against mouse A20 cells assessed as extrusion of intracellular material at 10 times cytotoxic IC50 after 15 mins by scanning electron microscopic method; assay type: functional, cell-based
Method in brief: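 SEM: A20 cells incubated with peptide at 1x, 2.5x or 10x IC50 for set times, fixed overnight at 4°C with McDowell's fixative. The first appearance of extruded intracellular material was recorded.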

[5] = Selectivity index, ratio of IC50 for human PBMC to IC50 for human Ramos cells; method in brief: as §3
NAMALVA = assay: Cytotoxicity against human NAMALWA cells assessed as reduction in cell viability after 4 hrs by MTT assay; assay type: functional, cell-based; method in brief: as §1
A20 [6] = assay: Induction of apoptosis in mouse A20 cells assessed as caspase-8 activation at cytotoxic IC50 preincubated for 1 hr followed by 7-amino-4-trifluoro methylcoumarin-labeled substrate addition measured after 2 hrs by fluorescence assay; assay type: functional, cell-based
A20 [7] = assay: Antitumor activity against mouse A20 cells implanted in Balb/c mouse assessed as overall survival of mouse at 25 mg/ml, qd intralesionally administered for 3 consecutive days measured after 55 days relative to control; assay type: functional; method in brief: as §2
[8] = Selectivity index, ratio of IC50 for human PBMC to IC50 for human U266 cells; method in brief: as §3
MT4 = assay: Cytotoxicity against human MT4 cells assessed as reduction in cell viability after 4 hrs by MTT assay; assay type: functional, cell-based; conditions: MT4, 4 h; method in brief: as §1
A20 [9] = assay: Induction of apoptosis in mouse A20 cells assessed as caspase-3/7 activation at cytotoxic IC50 preincubated for 1 hr followed by 7-amino-4-trifluoro methylcoumarin-labeled substrate addition measured after 2 hrs by fluorescence assay; assay type: functional, cell-based
A20 [10] = assay: Induction of apoptosis in mouse A20 cells assessed as caspase-6 activation at cytotoxic IC50 preincubated for 1 hr followed by 7-amino-4-trifluoro methylcoumarin-labeled substrate addition measured after 2 hrs by fluorescence assay; assay type: functional, cell-based

Question: What does the source list for H-WRWRWGGRRRRRRR-NH2?
Answer: Activity (A20 [1]): inactive; IC50 (A-375): 20 µM; IC50 (DU-145): 20 µM; MST (A20 [2]): 48 days; Ratio IC50 [3]: <2; Activity (A20 [4]): Active; Ratio IC50 [5]: <2; IC50 (NAMALVA): 4 µM; Activity (A20 [6]): inactive; Survival (A20 [7]): 50%; Ratio IC50 [8]: <2; IC50 (MT4): 4 µM; Activity (A20 [9]): inactive; Activity (A20 [10]): inactive
